Experimental data reported in ChEMBL document CHEMBL1142242, “Indanylacetic acid derivatives carrying 4-thiazolyl-phenoxy tail groups, a new class of potent PPAR alpha/gamma/delta pan agonists: synthesis, structure-activity relationship, and in vivo efficacy” (J Med Chem, 2007).
Values after ≈ are worked out from the molar mass of the structure shown. Active and inactive are the calls of the source. The calls are words filed in the database; no cut-off is given here.

Tests used:
Mus musculus [1] = assay: Reduction of blood glucose level in orally dosed db/db mouse at 1 mg/kg after 8 days; type: functional, organism-based; set-up: dose 1 mg/kg
How it was run: (§1)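 Female db/db mice, on chow 3-4 weeks to confirm hyperglycemia, grouped by equal baseline blood glucose; oral dosing once daily in 0.5% methylcellulose in water; blood glucose by analyzer ~24 h after last dose; percent change vs vehicle = ((Tf/Ti)/(Vf/Vi) − 1) × 100.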

[2] = test system: PPAR alpha (Mesocricetus auratus); assay: Agonist activity at Syrian Golden hamster PPAR alpha
Mus musculus [3] = assay: Reduction of blood glucose level in orally dosed db/db mouse at 10 mg/kg after 8 days; type: functional, organism-based; set-up: dose 10 mg/kg; how it was run: as §1
Syrian golden hamster [4] = assay: Increase of HDL/LDL ratio in fat fed hyperlipidemic Golden Syrian hamster at 10 mg/kg, po after 14 days; type: functional, organism-based; set-up: dose 10 mg/kg; settings: Mesocricetus auratus
How it was run: (§2)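 Male Syrian Golden hamsters (≤7 weeks, 120-150 g) on high fat diet plus 10% fructose drinking water; bled day 10, then dosed orally once daily by weight for 14 days; necropsy day 24; EDTA plasma lipoproteins resolved by FPLC; mean ± SEM, 10 hamsters.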

Mus musculus [5] = assay: Increase of plasma HDLc level in female human apoA1 transgenic mouse at 10 mg/kg; type: functional, organism-based; set-up: dose 10 mg/kg
How it was run: (§3)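 hApoA1 transgenic mice, 6 weeks old at purchase, grouped by equal baseline plasma triglyceride; oral dosing once daily for 7 days in 0.5% methylcellulose in water; bled ~24 h after last dose; plasma triglyceride and HDLc by autoanalyzer; mean ± SEM, 6-8 mice.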

Rattus norvegicus [6] = assay: Reduction of FFA level in ZDF rat at 3 mg/kg, po after 21 days; type: functional, organism-based; set-up: dose 3 mg/kg
How it was run: (§4)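 Male ZDF rats, on chow 4-8 weeks to confirm hyperglycemia, grouped by equal baseline blood glucose; oral dosing once daily for 21 days in 0.5% methylcellulose in water; bled ~24 h after last dose; plasma FFA measured.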

Syrian golden hamster [7] = assay: Reduction of VLDL level in fat fed hyperlipidemic Golden Syrian hamster at 10 mg/kg, po after 14 days; type: functional, organism-based; set-up: dose 10 mg/kg; settings: Mesocricetus auratus; how it was run: as §2
Mus musculus [8] = assay: Increase of plasma HDLc level in male human apoA1 transgenic mouse at 10 mg/kg; type: functional, organism-based; set-up: dose 10 mg/kg; how it was run: as §3
Syrian golden hamster [9] = assay: Reduction of LDL level in fat fed hyperlipidemic Golden Syrian hamster at 10 mg/kg, po after 14 days; type: functional, organism-based; set-up: dose 10 mg/kg; settings: Mesocricetus auratus; how it was run: as §2
Estrogen receptor = Estrogen receptor (Mus musculus, UniProt O08537+P19785); assay: Displacement of [3H]O-estradiol from ER in Swiss mouse uteri; type: protein assay
Mus musculus [10] = assay: Reduction of plasma triglyceride level in male human apoA1 transgenic mouse at 10 mg/kg; type: functional, organism-based; set-up: dose 10 mg/kg; how it was run: as §3
Mus musculus [11] = assay: Reduction of blood glucose level in orally dosed db/db mouse at 3 mg/kg after 8 days; type: functional, organism-based; set-up: dose 3 mg/kg; how it was run: as §1
Rattus norvegicus [12] = assay: Reduction of FFA level in ZDF rat at 1 mg/kg, po after 21 days; type: functional, organism-based; set-up: dose 1 mg/kg; how it was run: as §4
[13] = molecular target: T1, Peroxisome proliferator-activated receptor alpha (Homo sapiens) (UniProt Q07869); assay: (§5) Agonist activity at human PPAR alpha expressed in CV1 cells by GAL4 transactivation assay; type: functional, cell-based; settings: CV-1
T1 sequence (whole entry): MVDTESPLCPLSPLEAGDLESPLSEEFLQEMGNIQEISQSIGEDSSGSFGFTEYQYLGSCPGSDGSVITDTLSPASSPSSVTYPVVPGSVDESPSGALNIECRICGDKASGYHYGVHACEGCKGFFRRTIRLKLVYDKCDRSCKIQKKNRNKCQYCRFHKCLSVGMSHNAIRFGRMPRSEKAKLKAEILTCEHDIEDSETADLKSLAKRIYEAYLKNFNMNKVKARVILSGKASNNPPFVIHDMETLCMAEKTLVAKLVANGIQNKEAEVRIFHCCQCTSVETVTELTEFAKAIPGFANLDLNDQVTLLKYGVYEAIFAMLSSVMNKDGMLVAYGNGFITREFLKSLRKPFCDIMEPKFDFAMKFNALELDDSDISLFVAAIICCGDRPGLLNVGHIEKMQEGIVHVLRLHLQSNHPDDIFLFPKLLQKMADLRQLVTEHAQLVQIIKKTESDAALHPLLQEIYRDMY
How it was run: (§6)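 CV-1 cells plated, grown overnight at 37 °C in 5% CO₂, then transfected with GAL4-fused human PPARα ligand binding domain, pFR-LUC and pRL-SV40 reporter DNAs by lipofection. After a further overnight incubation, cells were exposed to compound or vehicle overnight. Activity was read as dual-luciferase reporter signal.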

[14] = molecular target: T2, Peroxisome proliferator-activated receptor alpha (Mus musculus) (UniProt P23204); assay: (§7) Agonist activity at mouse PPAR alpha; type: functional
T2 sequence (whole entry): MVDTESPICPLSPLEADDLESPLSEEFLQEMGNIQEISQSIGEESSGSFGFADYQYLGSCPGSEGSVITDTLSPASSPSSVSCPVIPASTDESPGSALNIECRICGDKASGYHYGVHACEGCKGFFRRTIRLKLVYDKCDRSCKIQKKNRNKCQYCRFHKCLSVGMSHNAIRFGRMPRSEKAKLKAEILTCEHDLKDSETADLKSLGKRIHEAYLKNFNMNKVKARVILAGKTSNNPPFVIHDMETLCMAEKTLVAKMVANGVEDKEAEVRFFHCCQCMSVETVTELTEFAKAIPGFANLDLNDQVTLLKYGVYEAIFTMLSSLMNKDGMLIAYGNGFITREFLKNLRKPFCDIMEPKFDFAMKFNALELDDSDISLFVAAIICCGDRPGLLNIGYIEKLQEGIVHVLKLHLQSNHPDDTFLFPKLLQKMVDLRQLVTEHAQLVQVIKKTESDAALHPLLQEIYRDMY

Rattus norvegicus [15] = assay: Reduction of FFA level in ZDF rat at 10 mg/kg, po after 21 days; type: functional, organism-based; set-up: dose 10 mg/kg; how it was run: as §4
Syrian golden hamster [16] = assay: Reduction of LDL level in fat fed hyperlipidemic Golden Syrian hamster at 100 mg/kg, po after 14 days; type: functional, organism-based; set-up: dose 100 mg/kg; settings: Mesocricetus auratus; how it was run: as §2
Syrian golden hamster [17] = assay: Reduction of VLDL level in fat fed hyperlipidemic Golden Syrian hamster at 100 mg/kg, po after 14 days; type: functional, organism-based; set-up: dose 100 mg/kg; settings: Mesocricetus auratus; how it was run: as §2
Syrian golden hamster [18] = assay: Increase of HDL/LDL ratio in fat fed hyperlipidemic Golden Syrian hamster at 100 mg/kg, po after 14 days; type: functional, organism-based; set-up: dose 100 mg/kg; settings: Mesocricetus auratus; how it was run: as §2
Cytochrome P450 3A4 = Cytochrome P450 3A4 (Homo sapiens, UniProt P08684); assay: Inhibition of CYP3A4; type: ADME
How it was run: (§8)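 Enzyme assays per CYP isoform (1A2, 2C8, 2D6, 3A4), with turnover of an appropriate fluorescent substrate as read-out; IC₅₀ reported.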

Cytochrome P450 2D6 = Cytochrome P450 2D6 (Homo sapiens, UniProt P10635); assay: Inhibition of CYP2D6; type: ADME; how it was run: as §8
[19] = Aqueous solubility at pH 6.8; type: physicochemical
[20] = molecular target: Peroxisome proliferator-activated receptor delta (Mus musculus, UniProt P35396); assay: Agonist activity at mouse PPAR delta
[21] = molecular target: T3, Peroxisome proliferator-activated receptor delta (Homo sapiens, UniProt Q03181); assay: Agonist activity at human PPAR delta expressed in CV1 cells by GAL4 transactivation assay
T3 sequence (Q03181 whole entry): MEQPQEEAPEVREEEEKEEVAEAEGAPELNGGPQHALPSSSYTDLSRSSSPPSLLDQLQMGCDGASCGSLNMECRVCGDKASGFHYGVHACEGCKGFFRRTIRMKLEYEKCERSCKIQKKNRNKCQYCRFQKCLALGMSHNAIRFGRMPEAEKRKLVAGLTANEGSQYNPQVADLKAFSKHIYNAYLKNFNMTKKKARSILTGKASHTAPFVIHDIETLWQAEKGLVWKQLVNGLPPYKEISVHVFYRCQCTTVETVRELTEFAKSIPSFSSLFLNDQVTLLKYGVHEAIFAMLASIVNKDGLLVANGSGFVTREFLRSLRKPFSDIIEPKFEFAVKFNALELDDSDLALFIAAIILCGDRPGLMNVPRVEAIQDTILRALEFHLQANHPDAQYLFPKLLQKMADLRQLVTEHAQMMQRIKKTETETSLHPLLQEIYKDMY

Androgen receptor = Androgen receptor (Homo sapiens, UniProt P10275); assay: Displacement of [3H]dihydrotestosterone from human recombinant androgen receptor expressed in SF9 baculovirus cells
Cytochrome P450 2C8 = Cytochrome P450 2C8 (Homo sapiens, UniProt P10632); assay: Inhibition of CYP2C8; type: ADME; how it was run: as §8
Cytochrome P450 1A2 = Cytochrome P450 1A2 (Homo sapiens, UniProt P05177); assay: Inhibition of CYP1A2; type: ADME; how it was run: as §8
Cytochrome P450 2C9 = Cytochrome P450 2C9 (Homo sapiens, UniProt P11712); assay: Inhibition of CYP2C9; type: ADME
[22] = Cmax in mouse at 10 mg/kg, po; type: ADME, organism-based; set-up: dose 10 mg/kg, route oral; settings: in vivo
How it was run: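 Mice dosed orally in 0.5% methylcellulose vehicle; plasma Cmax reported.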

[23] = molecular target: T3, Peroxisome proliferator-activated receptor delta; assay: Agonist activity at human PPAR delta by FRET assay; type: functional
Progesterone receptor = Progesterone receptor (Homo sapiens, UniProt P06401); assay: Displacement of [3H]progesterone from progesterone receptor in T47D cells; type: cell-based
How it was run: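 Cytosol from T47D cells incubated overnight at 4 °C with ³H-progesterone at 10 nM final, with or without compound. DMSO defined total binding and 1 µM unlabelled progesterone defined nonspecific binding. Bound and free ligand were separated on a spin plate, and the flow-through was counted by scintillation.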

[24] = molecular target: T4, Peroxisome proliferator-activated receptor alpha (Homo sapiens, UniProt Q07869); assay: as §5; type: functional, cell-based, CV-1; how it was run: as §6
T4 sequence (Q07869 whole entry): T1 sequence (whole entry)

Glucocorticoid receptor = Glucocorticoid receptor (Homo sapiens, UniProt P04150); assay: Displacement of [H]dexamethaxone from glucocorticoid receptor in HUH cells; type: cell-based
[25] = molecular target: T4, Peroxisome proliferator-activated receptor alpha; assay: Agonist activity at human PPAR alpha by FRET assay; type: functional
How it was run: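 Human PPARα ligand binding domain (GST-tagged) association with biotin-labeled co-activator CBP; Eu-labeled anti-GST antibody and streptavidin-APC; incubated 2 h at rt in buffer with or without compound; fluorescence read at 615 or 655 nm emission, 340 nm excitation.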

[26] = molecular target: Peroxisome proliferator-activated receptor alpha (Mus musculus, UniProt P23204); assay: as §7; type: functional

Chain of Androgen receptor (P10275 whole entry): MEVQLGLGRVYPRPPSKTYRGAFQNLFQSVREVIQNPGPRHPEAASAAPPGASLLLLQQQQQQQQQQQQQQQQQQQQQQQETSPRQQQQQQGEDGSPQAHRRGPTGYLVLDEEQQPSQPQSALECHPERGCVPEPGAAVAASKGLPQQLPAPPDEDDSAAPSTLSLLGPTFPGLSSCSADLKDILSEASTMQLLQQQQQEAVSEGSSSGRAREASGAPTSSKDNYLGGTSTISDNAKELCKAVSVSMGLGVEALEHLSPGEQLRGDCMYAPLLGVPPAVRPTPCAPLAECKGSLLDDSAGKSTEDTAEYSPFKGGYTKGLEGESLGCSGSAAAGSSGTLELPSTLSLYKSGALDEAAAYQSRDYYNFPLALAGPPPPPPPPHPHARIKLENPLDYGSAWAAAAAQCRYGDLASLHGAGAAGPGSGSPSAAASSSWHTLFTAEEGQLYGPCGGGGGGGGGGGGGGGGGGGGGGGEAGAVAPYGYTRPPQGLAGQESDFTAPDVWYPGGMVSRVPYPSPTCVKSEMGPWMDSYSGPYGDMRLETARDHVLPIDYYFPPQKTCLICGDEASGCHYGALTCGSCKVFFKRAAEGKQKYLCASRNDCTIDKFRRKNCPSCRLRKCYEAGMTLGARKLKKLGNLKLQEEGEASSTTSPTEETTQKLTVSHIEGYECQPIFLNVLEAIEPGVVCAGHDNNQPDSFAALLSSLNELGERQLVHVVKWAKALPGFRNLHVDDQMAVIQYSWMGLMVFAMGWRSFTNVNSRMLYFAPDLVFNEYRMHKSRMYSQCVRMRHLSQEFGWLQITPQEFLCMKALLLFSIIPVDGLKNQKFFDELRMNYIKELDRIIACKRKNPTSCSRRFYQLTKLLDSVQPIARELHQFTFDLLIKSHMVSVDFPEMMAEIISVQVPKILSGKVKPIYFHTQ
Chain of Cytochrome P450 2C9 (P11712 whole entry): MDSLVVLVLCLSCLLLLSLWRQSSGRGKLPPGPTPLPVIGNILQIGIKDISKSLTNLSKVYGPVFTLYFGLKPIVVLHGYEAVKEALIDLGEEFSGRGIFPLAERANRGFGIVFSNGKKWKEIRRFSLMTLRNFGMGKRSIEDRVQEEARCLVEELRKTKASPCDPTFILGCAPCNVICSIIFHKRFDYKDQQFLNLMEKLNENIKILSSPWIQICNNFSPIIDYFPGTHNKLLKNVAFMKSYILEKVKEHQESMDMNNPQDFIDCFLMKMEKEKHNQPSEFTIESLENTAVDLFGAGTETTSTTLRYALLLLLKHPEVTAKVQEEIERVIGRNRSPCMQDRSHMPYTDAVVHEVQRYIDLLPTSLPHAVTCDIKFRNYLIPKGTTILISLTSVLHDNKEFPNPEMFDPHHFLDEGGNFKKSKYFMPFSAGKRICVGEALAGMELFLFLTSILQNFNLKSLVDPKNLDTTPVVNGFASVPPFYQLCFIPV
Chain of Glucocorticoid receptor (P04150 whole entry): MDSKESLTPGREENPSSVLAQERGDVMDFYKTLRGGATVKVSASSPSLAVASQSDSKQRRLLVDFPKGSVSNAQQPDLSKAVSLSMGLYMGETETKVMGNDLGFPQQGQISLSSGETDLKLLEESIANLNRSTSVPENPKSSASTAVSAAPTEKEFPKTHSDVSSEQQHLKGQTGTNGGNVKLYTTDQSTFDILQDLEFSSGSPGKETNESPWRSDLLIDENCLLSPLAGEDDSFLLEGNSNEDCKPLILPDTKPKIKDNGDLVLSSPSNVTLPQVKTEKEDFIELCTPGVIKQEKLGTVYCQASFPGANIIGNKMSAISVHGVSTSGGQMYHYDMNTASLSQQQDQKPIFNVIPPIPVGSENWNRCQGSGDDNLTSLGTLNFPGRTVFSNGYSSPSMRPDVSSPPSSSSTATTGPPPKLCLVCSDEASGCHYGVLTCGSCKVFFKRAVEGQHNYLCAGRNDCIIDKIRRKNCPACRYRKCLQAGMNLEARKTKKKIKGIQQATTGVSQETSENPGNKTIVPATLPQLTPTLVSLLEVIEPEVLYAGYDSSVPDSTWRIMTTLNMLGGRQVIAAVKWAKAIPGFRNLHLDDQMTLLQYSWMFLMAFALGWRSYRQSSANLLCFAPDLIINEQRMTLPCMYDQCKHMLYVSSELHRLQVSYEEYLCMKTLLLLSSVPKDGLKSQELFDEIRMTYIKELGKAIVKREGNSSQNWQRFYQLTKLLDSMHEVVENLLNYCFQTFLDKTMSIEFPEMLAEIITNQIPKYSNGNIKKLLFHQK
Chain of Cytochrome P450 1A2 (P05177 whole entry): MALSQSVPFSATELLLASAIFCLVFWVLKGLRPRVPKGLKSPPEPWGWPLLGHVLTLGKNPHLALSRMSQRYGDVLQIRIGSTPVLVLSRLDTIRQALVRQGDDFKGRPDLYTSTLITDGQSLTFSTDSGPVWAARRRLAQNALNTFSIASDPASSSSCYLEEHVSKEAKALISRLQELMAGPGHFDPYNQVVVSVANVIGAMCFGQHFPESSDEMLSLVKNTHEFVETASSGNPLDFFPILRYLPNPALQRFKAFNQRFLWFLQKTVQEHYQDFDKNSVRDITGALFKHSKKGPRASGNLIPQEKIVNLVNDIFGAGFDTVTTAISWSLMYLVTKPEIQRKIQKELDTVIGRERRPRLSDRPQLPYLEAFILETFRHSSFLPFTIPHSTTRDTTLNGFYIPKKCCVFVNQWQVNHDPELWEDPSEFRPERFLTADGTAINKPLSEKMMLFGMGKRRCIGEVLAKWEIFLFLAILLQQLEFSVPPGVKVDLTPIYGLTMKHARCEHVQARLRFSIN
Chain of Cytochrome P450 2D6 (P10635 whole entry): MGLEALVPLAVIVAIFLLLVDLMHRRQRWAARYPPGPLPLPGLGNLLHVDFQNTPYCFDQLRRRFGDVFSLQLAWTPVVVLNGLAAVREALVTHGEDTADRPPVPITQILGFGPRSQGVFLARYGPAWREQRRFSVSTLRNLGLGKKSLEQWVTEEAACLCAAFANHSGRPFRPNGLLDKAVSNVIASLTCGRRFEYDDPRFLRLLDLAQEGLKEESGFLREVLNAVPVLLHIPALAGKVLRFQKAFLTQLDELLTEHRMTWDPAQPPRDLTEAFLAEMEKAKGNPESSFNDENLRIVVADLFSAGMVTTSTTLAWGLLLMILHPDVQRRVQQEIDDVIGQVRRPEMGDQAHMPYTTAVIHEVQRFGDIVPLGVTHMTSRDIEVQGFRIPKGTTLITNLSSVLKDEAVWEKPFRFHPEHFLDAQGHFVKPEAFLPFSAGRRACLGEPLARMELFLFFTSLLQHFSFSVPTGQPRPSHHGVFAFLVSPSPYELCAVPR
Chain of Peroxisome proliferator-activated receptor delta (Mus musculus, UniProt P35396) (P35396 whole entry, the tested form may be a part): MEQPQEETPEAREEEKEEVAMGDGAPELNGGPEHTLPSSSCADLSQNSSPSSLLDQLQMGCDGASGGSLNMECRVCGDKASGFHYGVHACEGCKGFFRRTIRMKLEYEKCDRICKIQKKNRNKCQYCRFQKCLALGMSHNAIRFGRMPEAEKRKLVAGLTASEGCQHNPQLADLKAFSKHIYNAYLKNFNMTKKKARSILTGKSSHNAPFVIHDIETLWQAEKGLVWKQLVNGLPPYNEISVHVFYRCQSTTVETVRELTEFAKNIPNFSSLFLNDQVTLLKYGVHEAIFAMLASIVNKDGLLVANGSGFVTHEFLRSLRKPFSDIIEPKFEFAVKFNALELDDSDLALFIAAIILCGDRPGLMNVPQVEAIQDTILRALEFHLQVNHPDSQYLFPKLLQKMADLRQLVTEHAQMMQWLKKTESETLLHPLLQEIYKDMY
Chain of Cytochrome P450 3A4 (P08684 whole entry, canonical isoform): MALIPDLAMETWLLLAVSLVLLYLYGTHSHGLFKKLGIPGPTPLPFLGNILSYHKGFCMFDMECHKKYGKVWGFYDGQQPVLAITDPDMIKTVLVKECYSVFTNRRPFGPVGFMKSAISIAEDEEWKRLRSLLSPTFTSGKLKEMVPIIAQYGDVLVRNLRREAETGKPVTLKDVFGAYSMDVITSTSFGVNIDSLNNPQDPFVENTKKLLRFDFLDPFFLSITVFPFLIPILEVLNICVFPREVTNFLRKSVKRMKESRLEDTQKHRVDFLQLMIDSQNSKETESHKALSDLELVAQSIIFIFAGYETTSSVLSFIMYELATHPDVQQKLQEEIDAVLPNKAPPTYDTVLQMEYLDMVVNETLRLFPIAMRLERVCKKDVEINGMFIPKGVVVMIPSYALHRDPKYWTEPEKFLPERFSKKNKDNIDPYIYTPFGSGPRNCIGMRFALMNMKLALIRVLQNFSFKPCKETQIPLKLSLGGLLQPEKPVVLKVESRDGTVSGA
Chain of Cytochrome P450 2C8 (P10632 whole entry): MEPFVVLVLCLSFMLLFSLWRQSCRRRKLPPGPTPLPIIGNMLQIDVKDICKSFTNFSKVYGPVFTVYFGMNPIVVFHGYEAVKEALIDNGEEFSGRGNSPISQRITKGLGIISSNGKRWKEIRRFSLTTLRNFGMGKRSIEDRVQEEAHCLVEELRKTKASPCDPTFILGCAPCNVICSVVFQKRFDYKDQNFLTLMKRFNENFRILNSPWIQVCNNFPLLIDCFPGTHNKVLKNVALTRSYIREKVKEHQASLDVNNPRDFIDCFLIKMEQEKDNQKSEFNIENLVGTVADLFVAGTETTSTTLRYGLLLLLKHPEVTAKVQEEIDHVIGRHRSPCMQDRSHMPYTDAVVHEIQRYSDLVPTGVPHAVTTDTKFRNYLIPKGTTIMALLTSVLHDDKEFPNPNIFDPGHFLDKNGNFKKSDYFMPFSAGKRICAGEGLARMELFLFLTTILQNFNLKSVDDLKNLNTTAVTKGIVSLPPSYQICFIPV

## CCCc1cc(C2=NC3OCCCC3S2)ccc1OCCCOc1ccc2c(c1)CC[C@H]2CC(=O)O (stereo partly specified)
Mus musculus [1]
  Activity: Dose-dependent effect
[2]
  Activity: 100%
Mus musculus [3]
  Activity: Dose-dependent effect
Syrian golden hamster [4]
  Activity: Active
Mus musculus [5]
  Activity: Active
Rattus norvegicus [6]
  Activity: Active
Syrian golden hamster [7]
  Activity: Active
Mus musculus [8]
  Activity: Dose-dependent effect
Syrian golden hamster [9]
  Activity: Active
Estrogen receptor
  EC50: > 10 µM
Mus musculus [10]
  Activity: Dose-dependent effect
Mus musculus [11]
  Activity: Dose-dependent effect
Rattus norvegicus [12]
  Activity: Active
[13]
  Activity: 88%
[14]
  Activity: 25%

## CN(CCOc1ccc(CC2SC(=O)NC2=O)cc1)c1ccccn1 (stereo unspecified)
Rattus norvegicus [15]
  Activity: Active
Mus musculus [1]
  Activity: Dose-dependent effect
Mus musculus [3]
  Activity: Dose-dependent effect
Mus musculus [11]
  Activity: Dose-dependent effect

## CC(C)OC(=O)C(C)(C)Oc1ccc(C(=O)c2ccc(Cl)cc2)cc1
Syrian golden hamster [16]
  Activity: Active
Syrian golden hamster [17]
  Activity: Active
Syrian golden hamster [18]
  Activity: Active

## O=C(O)C[C@@H]1CCc2cc(OCCCOc3ccc(-c4nc5c(s4)CCCC5)cc3)ccc21
Cytochrome P450 3A4
  IC50: > 10 µM
Cytochrome P450 2D6
  IC50: > 10 µM
[19]
  solubility: 31 µM (≈ 14.4 µg/mL)
[20]
  EC50: 0.084 µM
[21]
  EC50: 0.04 µM
Androgen receptor
  EC50: > 10 µM
Cytochrome P450 2C8
  IC50: > 10 µM
Cytochrome P450 1A2
  IC50: > 10 µM
Cytochrome P450 2C9
  IC50: > 10 µM
[22]
  Cmax: 20 µM
[23]
  EC50: 0.0022 µM
Estrogen receptor
  EC50: > 10 µM
Progesterone receptor
  EC50: > 10 µM
[13]
  Activity: 100%
[24]
  EC50: 0.152 µM
Glucocorticoid receptor
  EC50: > 10 µM
[25]
  EC50: 0.391 µM
[26]
  EC50: > 10 µM
[14]
  Activity: 28%
